Folding enthalpy and Tm data for 74 sequences are collected here from the array DNA melting data of Ke et al. (doi:10.1101/2024.01.08.574731).

The nature of series [1]: folding enthalpy; higher = less favourable; fluorescence melt of hairpins on a sequencing array, two-state fit. Particulars: sodium 0.088 M. In short, it runs like this: (§1)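 In 50 mM Na-HEPES pH 8.0 containing 25 mM NaCl, hairpins from the library on a sequenced MiSeq flow cell were imaged for Cy3 fluorescence at 2.5 °C steps up to 60 °C, with Cy3 and quencher oligos annealed. After normalisation to pre-quench Cy3 and to control constructs, two-state fits with bootstrapping gave melting temperature and folding enthalpy. Four replicates were combined by inverse-variance weighting, and fitted temperatures were shifted up by 9.35 °C to match UV melts.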

Series [2] is described as follows: melting temperature; fluorescence melt of hairpins on a sequencing array, two-state fit, raised by 9.35 °C to match UV melts. Particulars: sodium 0.088 M. In short, it runs like this: as §1

With GATCTTTTAAAGATC ((((((...)))))), the folding enthalpy in series [1] was -30.9 kcal/mol. Also, the Tm in series [2] stood at 43.8 °C.
Consider GATCAGCCCGCTGATC ((((((....)))))), for which the folding enthalpy in series [1] is -47.1 kcal/mol. For the same sequence, the Tm in series [2] was found to be 58.3 °C.
The matching figures for GCGGAAGGAAACTTCCAC (.(((((....))))).): -15.9 kcal/mol and 37.4 °C.
Taken in the same sequence, the figures for GGTTCAGGAAACTGAACC (((((((....))))))) were -41.4 kcal/mol and 63.8 °C.
Taken in the same sequence, the figures for GCAAGGCGAAAGCCTCGC ((.((((....)))).)) were -18.4 kcal/mol and 59.3 °C.
As to GGATCCGAAAGGACGTCC ((((((....)))..))), the folding enthalpy in series [1] is -13.8 kcal/mol. Besides, in series [2], the Tm was 31.9 °C.
Take GCGTGTTCACGC ((((....)))): the folding enthalpy in series [1] was -29 kcal/mol. The Tm in series [2] came to 59.5 °C.
The matching figures for GACCACGGAAACACGGTC ((((..(....)..)))): -30.3 kcal/mol and 35.3 °C.
Taken in the same sequence, the figures for GATCCTTCCGAGGATC ((((((....)))))) were -43.5 kcal/mol and 53.1 °C.
Taken in the same sequence, the figures for GCTACATCGAAAGATAGC (((..(((....)))))) were -16.7 kcal/mol and 33.8 °C.
Turning to GTTTTGTCGAAAGACAAC (((..(((....)))))), the folding enthalpy in series [1] was -12.8 kcal/mol. For the same sequence, the Tm in series [2] came to 37.5 °C.
Regarding GAAAGAGAAATCTTTC ((((((....)))))), the folding enthalpy in series [1] is -18.2 kcal/mol. For the same sequence, in series [2], the Tm came to 36.8 °C.
The matching figures for GACGCCGAAAGGCATGTC ((((((....)))..))): -15.2 kcal/mol and 43.3 °C.
The matching figures for GGCGTCGAAAGACGAGCC ((((((....)))..))): -16.7 kcal/mol and 54 °C.
Taken in the same sequence, the figures for GATCGAAAGATCGATC ((((((....)))))) were -19.9 kcal/mol and 50.2 °C.
Take GATCAGAACCCTGATC ((((((....)))))): the folding enthalpy in series [1] is -39.8 kcal/mol. For the same sequence, the Tm in series [2] is 47 °C.
Consider GCAATTGGAAACAATTAC (.(((((....))))).), for which the folding enthalpy in series [1] was -15.1 kcal/mol. Further, the Tm in series [2] worked out at 30.6 °C.
The matching figures for GCGACGATTCGC ((((....)))): -15.9 kcal/mol and 44.6 °C.
As to GTGATCGAAAGATGCAC ((((((....))).))), the folding enthalpy in series [1] is -19.6 kcal/mol. Besides, the Tm in series [2] was 38.7 °C.
Take GCCGCGCGAAAGCGGAGC ((..(((....)))..)): in series [1], the folding enthalpy was -12.8 kcal/mol. Moreover, in series [2], the Tm stood at 52.5 °C.
The matching figures for GTTGAGCCGAAAGGCAAC (((..(((....)))))): -10.6 kcal/mol and 38.8 °C.
Taken in the same sequence, the figures for GTGGATGGAAACGTCTAC ((.((.(....).)).)) were -19.8 kcal/mol and 32.5 °C.
On to GATCGTGGAAACATGGTC ((.(.((....)).).)), for which the folding enthalpy in series [1] is -20.4 kcal/mol. The Tm in series [2] turned out to be 32.7 °C.
The matching figures for GTGGCCGAAAGGCACCAC ((((((....)))..))): -12.3 kcal/mol and 43.6 °C.
The matching figures for GGCGGTACGAAAGTAGCC (((..(((....)))))): -18.8 kcal/mol and 50.7 °C.
Regarding GTTTTGGGAAACCAAAGC (.(((((....))))).), the folding enthalpy in series [1] was -29.8 kcal/mol. In addition, in series [2], the Tm was 41 °C.
Regarding GATCTCTGGAGAGATC ((((((....)))))), in series [1], the folding enthalpy was -34.4 kcal/mol. Besides, in series [2], the Tm is 53.1 °C.
The matching figures for GTCGCTTCGAAAGAAGAC (((..(((....)))))): -9.98 kcal/mol and 33.9 °C.
The matching figures for GCCTGCGAAAGCACCGGC ((((((....)))..))): -18.5 kcal/mol and 46.6 °C.
The matching figures for GGCCTCGAAAGAGCCGCC ((((((....)))..))): -20.3 kcal/mol and 57.2 °C.
GAAAGGCGAAAGCCTTC (((.(((....)))))): the folding enthalpy in series [1] was -10.4 kcal/mol. In addition, in series [2], the Tm stood at 49.6 °C.
The matching figures for GGTGTGGGAAACTACGCC ((.((.(....).)).)): -29.6 kcal/mol and 43.4 °C.
Taken in the same sequence, the figures for GATCCTTGACAGGATC ((((((....)))))) were -28.2 kcal/mol and 49.7 °C.
The matching figures for GGTGCCGGAAACGGTACC (((.(((....))).))): -35.8 kcal/mol and 64.1 °C.
In the case of GAAACCGAAAGGTCTTTC ((((((....)))..))), in series [1], the folding enthalpy is -14 kcal/mol. In series [2], the Tm is 32.3 °C.
Taken in the same sequence, the figures for GTCAATCGAAAGATAGAC (((.(((....))).))) were -28.2 kcal/mol and 43.5 °C.
Take GAGCGGCGAAAGCCCTC (((.(((....)))))): in series [1], the folding enthalpy was -16.1 kcal/mol. For the same sequence, in series [2], the Tm stood at 53 °C.
Turning to GATCGACGAAAGTCCATC (((.(((....))).))), the folding enthalpy in series [1] is -15.5 kcal/mol. For the same sequence, the Tm in series [2] is 30 °C.
The matching figures for GTTAGCCGAAAGGCAAC (((.(((....)))))): -13.5 kcal/mol and 49.3 °C.
The matching figures for GCACTACGAAAGTAATGC (((.(((....))).))): -29.3 kcal/mol and 43.7 °C.
Regarding GATCGTCTTAACGATC ((((((....)))))), the folding enthalpy in series [1] is -41.3 kcal/mol. For the same sequence, the Tm in series [2] was determined as 58.5 °C.
The matching figures for GTGGACTCGAAAGAGCAC (((..(((....)))))): -21.4 kcal/mol and 39.7 °C.
The matching figures for GTTAAGGGAAACCTTAGC (.(((((....))))).): -23.4 kcal/mol and 34.8 °C.
Taken in the same sequence, the figures for GCGCGTTCGAAAGAACGC (((..(((....)))))) were -6.28 kcal/mol and 68 °C.
Turning to GGGGACCGAAAGGTTCCC (((.(((....))).))), the folding enthalpy in series [1] is -43.5 kcal/mol. Moreover, in series [2], the Tm is 66.3 °C.
For GATCCGGGAAACTGGATC (((((.(....).))))), in series [1], the folding enthalpy was -41.7 kcal/mol. Further, the Tm in series [2] came to 52.1 °C.
For GATCGGACTCCGATC ((((((...)))))), the folding enthalpy in series [1] is -33.8 kcal/mol. The Tm in series [2] was 55.2 °C.
Taken in the same sequence, the figures for GTGTCCCGAAAGGGCAC (((.(((....)))))) were -26.1 kcal/mol and 65.2 °C.
The matching figures for GGTACCGAAAGGTTCACC ((((((....)))..))): -13.6 kcal/mol and 34.4 °C.
Taken in the same sequence, the figures for GCGATTCGTCGC ((((....)))) were -28.4 kcal/mol and 54.5 °C.
Consider GTGAGTGGAAACACTCAC (((((((....))))))), for which, in series [1], the folding enthalpy was -44 kcal/mol. Besides, the Tm in series [2] was found to be 66.2 °C.
Regarding GTGGTGGGAAACCATCAC (((.(((....))).))), the folding enthalpy in series [1] was -43.1 kcal/mol. Also, the Tm in series [2] is 51.2 °C.
Regarding GATCAGAGATCTGATC ((((((....)))))), in series [1], the folding enthalpy is -24.3 kcal/mol. Besides, the Tm in series [2] came out at 50.1 °C.
Regarding GATCCAGGAAACTGGGTC ((.((((....)))).)), in series [1], the folding enthalpy is -29.9 kcal/mol. Besides, in series [2], the Tm is 49.9 °C.
The matching figures for GAGTGCGAAAGCACACTC ((((((....)))..))): -12.6 kcal/mol and 58.6 °C.
The matching figures for GCGCGCCGAAAGGCCCGC (((.(((....))).))): -32.2 kcal/mol and 68.5 °C.
The matching figures for GGCCCGGGAAACCGAGCC (((.(((....))).))): -46 kcal/mol and 54.2 °C.
As for GCTAGACGAAAGTCGAGC (((.(((....))).))), the folding enthalpy in series [1] was -32.9 kcal/mol. The Tm in series [2] came out at 60.2 °C.
Taken in the same sequence, the figures for GACTTCCGAAAGGAGTC (((.(((....)))))) were -24.8 kcal/mol and 46.4 °C.
As for GTATAAGGAAACTTATGC (.(((((....))))).), the folding enthalpy in series [1] is -18.5 kcal/mol. For the same sequence, the Tm in series [2] is 31.6 °C.
The matching figures for GTACTAGGAAACTAGCAC ((.((((....)))).)): -22.1 kcal/mol and 32.2 °C.
The matching figures for GATCGAACATTCGATC ((((((....)))))): -38.5 kcal/mol and 50.7 °C.
Turning to GAAGTCGGAAACGACTTC (((((((....))))))), the folding enthalpy in series [1] was -36.4 kcal/mol. Further, in series [2], the Tm is 66 °C.
Taken in the same sequence, the figures for GATCTCGTGCGAGATC ((((((....)))))) were -54.9 kcal/mol and 56.3 °C.
With GGAGACCGAAAGGTATCC (((.(((....))).))), the folding enthalpy in series [1] was -41.4 kcal/mol. The Tm in series [2] turned out to be 61.4 °C.
Taken in the same sequence, the figures for GGTAAAACGAAAGTTACC (((..(((....)))))) were -19.1 kcal/mol and 37.3 °C.
Turning to GTCAGCGAAAGCTGTGAC ((((((....)))..))), the folding enthalpy in series [1] is -10.3 kcal/mol. Further, the Tm in series [2] worked out at 39.5 °C.
As to GATCAGAAACCTGATC ((((((....)))))), the folding enthalpy in series [1] was -36.9 kcal/mol. Further, the Tm in series [2] is 44.1 °C.
In the case of GAGTATGGAAACATATTC ((.((((....)))).)), the folding enthalpy in series [1] was -21.2 kcal/mol. In series [2], the Tm was found to be 30.8 °C.
On to GATAGCGGAAACGTTATC ((((.((....)).)))), for which, in series [1], the folding enthalpy is -34.8 kcal/mol. Also, the Tm in series [2] came out at 42.3 °C.
For the sequence GCGCACGAAAGTGAACGC ((((((....)))..))), the folding enthalpy in series [1] was -31.2 kcal/mol. For the same sequence, the Tm in series [2] is 54.5 °C.
For GACGGCGGAAACGTCGTC ((((.((....)).)))), in series [1], the folding enthalpy was -52.8 kcal/mol. For the same sequence, the Tm in series [2] is 61.1 °C.
With GCGTCGCGAAAGCTCCGC (((..((....))..))), in series [1], the folding enthalpy was -21.1 kcal/mol. For the same sequence, the Tm in series [2] was 46.8 °C.
As to GCTATGCGAAAGCTTAGC ((((.((....)).)))), in series [1], the folding enthalpy was -28.9 kcal/mol. Besides, the Tm in series [2] amounted to 60.8 °C.
